Test results: PMC6146057 (ACS chemical neuroscience, 2018)
Read-outs that look alike come from different tables or passages of the source.

Legend:
[1] = biological target: T1, dog M1 (Canis lupus familiaris, UniProt A0A8I3RVA9); experiment: Calcium mobilization assay, low expression M1 dog line; format: cell-based
T1 sequence (A0A8I3RVA9 1-460): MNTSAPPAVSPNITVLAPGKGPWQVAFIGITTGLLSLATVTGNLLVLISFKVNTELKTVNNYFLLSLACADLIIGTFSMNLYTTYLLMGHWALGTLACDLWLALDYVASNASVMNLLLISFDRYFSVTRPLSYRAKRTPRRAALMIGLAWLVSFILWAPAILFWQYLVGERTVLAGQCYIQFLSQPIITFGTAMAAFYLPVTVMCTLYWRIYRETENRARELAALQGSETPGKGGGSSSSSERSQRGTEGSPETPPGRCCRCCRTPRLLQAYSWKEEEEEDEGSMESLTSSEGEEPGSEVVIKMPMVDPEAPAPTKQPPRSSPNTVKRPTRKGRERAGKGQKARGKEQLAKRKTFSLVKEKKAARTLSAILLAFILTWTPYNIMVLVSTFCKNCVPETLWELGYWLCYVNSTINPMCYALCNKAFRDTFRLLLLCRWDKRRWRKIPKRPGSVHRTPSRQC

[2] = Plasma protein binding by equilibrium dialysis, cyno; format: in vitro ADME; details: cynomolgus monkey, pH 7.4
In short: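 Plasma spiked with test article was dialysed against 25 mM phosphate buffer, pH 7.4, by equilibrium dialysis for 4 h at 37 °C with shaking. Aliquots from each chamber were matrix-matched, extracted with ice-cold acetonitrile, centrifuged and quantified by LC/MS/MS.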

[3] = biological target: cytochrome P450 3A4 (Homo sapiens, UniProt P08684); experiment: CYP450 inhibition in human liver microsomes, 3A4; format: in vitro ADME
[4] = biological target: T2, cytochrome P450 1A2 (Homo sapiens, UniProt P05177); experiment: CYP450 inhibition in human liver microsomes, 1A2; format: in vitro ADME
T2 sequence (P05177 1-516): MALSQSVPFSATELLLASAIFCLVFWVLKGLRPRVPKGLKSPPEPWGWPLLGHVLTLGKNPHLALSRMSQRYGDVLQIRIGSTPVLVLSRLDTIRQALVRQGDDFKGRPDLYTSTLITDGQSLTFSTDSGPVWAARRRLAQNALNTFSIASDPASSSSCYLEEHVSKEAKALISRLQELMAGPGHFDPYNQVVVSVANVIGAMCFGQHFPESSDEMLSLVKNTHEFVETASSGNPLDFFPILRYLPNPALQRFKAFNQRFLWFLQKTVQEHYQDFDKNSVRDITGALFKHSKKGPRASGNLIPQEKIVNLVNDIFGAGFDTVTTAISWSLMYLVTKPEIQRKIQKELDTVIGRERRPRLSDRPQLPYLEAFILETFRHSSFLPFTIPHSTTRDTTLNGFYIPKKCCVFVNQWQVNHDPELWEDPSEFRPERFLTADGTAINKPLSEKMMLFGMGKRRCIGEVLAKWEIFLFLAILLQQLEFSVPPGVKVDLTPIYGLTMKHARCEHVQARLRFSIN

[5] = biological target: cytochrome P450 2C9 (Homo sapiens, UniProt P11712); experiment: CYP450 inhibition in human liver microsomes, 2C9; format: in vitro ADME
[6] = biological target: cytochrome P450 2D6 (Homo sapiens, UniProt P10635); experiment: CYP450 inhibition in human liver microsomes, 2D6; format: in vitro ADME
[7] = Rat brain:plasma distribution; format: in vivo; details: male, Sprague-Dawley, brain and plasma, intravenous
In short: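 Dual-cannulated male Sprague–Dawley rats received a cassette IV dose of 0.2–0.25 mg/kg per compound via the jugular vein. The vehicle was about 10% ethanol, 40% PEG400 and 50% DMSO. Carotid blood and brain were collected at 0.25 h. Brains were rinsed in PBS, snap frozen and bead-homogenised, and plasma and brain were analysed by LC/MS/MS.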

[8] = Mouse plasma-brain exposure; format: in vivo; details: male, C57BL/6J, brain and plasma, intraperitoneal, 100 mg/kg
In short: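 Male C57BL/6J mice aged 7–9 weeks were dosed i.p. with test compound in 10% Tween 80 (1–10 mg/mL, 10 mL/kg). Brain and trunk blood were collected at 0.25 h. Brains were washed in cold saline and frozen on dry ice. EDTA plasma was separated, and both matrices were analysed by LC/MS/MS.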

[9] = biological target: P-gp (Homo sapiens, UniProt P08183); experiment: MDCK P-gp efflux and permeability; format: in vitro ADME
[10] = Cynomolgus monkey IV/PO PK study; format: in vivo
In short: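 Male cynomolgus monkeys (n = 3) received a single IV bolus of 1 mg/kg in ethanol:PEG400:saline (10:60:30, v/v/v) and a single oral dose of 3 mg/kg in 30% aqueous Captisol. Plasma PK parameters were calculated by noncompartmental analysis.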

[11] = test system: 68 GPCRs, ion channels, and transporters; experiment: Eurofins Lead Profiling panel; format: binding; details: @10 μM, 68 targets
[12] = test system: rats; experiment: Novel object recognition task; format: in vivo, rat
In short: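 Male Sprague–Dawley rats were habituated to the arena. They received vehicle (10% Tween 80) or test compound at 1–10 mg/kg i.p. (1 mL/kg; n = 12) 30 min before a 10 min exposure to two identical objects. After 24 h, one object was replaced by a novel one and exploration was recorded for 3 min. A blinded observer scored exploration, and the recognition index was (novel − familiar)/total exploration time.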

[13] = test system: rats; experiment: Contextual fear conditioning, risperidone-induced deficit; format: in vivo, rat; details: 10 mg/kg VU0486846 coadministered with 3 mg/kg risperidone
[14] = male, cynomolgus monkey, plasma, intravenous, 1 mg/kg

Chain of P-gp (P08183 whole entry): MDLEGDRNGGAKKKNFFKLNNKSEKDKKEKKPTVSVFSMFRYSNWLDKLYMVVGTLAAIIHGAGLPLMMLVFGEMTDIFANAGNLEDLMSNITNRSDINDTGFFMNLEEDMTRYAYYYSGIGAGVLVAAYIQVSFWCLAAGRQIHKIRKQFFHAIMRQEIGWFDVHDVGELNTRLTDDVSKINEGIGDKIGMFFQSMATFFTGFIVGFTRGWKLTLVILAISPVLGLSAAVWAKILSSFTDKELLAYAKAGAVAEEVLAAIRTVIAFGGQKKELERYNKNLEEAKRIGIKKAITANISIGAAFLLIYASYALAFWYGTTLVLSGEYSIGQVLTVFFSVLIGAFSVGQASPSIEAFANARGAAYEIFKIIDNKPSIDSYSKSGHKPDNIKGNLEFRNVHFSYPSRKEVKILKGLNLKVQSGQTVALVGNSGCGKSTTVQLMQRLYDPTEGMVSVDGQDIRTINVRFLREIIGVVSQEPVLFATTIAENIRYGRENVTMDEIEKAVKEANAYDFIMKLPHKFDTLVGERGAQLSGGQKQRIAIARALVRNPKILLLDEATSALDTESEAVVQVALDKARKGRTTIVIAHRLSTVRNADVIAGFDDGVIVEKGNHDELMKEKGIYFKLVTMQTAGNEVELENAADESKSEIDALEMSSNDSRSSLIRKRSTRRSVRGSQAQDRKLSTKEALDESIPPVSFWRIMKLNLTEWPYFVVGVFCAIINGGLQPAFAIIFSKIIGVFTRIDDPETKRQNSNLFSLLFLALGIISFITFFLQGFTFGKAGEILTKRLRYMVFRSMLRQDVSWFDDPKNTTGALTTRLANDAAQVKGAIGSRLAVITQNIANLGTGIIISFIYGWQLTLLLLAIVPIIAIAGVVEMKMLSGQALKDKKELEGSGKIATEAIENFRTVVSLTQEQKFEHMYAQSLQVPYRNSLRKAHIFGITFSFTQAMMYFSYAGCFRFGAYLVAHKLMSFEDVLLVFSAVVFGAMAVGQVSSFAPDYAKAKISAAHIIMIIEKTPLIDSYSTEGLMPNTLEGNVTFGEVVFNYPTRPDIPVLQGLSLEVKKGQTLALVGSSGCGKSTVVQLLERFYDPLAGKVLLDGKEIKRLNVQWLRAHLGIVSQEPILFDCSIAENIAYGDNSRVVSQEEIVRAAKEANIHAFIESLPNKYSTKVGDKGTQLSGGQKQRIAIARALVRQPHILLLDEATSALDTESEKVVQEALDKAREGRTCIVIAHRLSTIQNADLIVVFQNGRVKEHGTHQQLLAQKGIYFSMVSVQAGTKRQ
Chain of cytochrome P450 3A4 (P08684 whole entry): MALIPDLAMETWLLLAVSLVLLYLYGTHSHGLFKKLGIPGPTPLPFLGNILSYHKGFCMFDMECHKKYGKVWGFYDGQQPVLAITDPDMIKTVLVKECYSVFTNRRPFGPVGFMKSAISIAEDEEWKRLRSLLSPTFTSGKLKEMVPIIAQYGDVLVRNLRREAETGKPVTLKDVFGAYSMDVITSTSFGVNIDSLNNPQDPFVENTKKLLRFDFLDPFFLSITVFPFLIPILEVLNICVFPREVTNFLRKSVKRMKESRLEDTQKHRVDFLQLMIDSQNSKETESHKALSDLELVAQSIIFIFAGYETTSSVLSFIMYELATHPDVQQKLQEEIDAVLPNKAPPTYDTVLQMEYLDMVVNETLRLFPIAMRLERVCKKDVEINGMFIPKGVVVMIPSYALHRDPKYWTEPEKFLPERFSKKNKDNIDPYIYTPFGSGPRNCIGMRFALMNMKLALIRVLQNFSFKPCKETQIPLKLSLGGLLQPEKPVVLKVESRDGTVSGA
Chain of cytochrome P450 2D6 (P10635 whole entry): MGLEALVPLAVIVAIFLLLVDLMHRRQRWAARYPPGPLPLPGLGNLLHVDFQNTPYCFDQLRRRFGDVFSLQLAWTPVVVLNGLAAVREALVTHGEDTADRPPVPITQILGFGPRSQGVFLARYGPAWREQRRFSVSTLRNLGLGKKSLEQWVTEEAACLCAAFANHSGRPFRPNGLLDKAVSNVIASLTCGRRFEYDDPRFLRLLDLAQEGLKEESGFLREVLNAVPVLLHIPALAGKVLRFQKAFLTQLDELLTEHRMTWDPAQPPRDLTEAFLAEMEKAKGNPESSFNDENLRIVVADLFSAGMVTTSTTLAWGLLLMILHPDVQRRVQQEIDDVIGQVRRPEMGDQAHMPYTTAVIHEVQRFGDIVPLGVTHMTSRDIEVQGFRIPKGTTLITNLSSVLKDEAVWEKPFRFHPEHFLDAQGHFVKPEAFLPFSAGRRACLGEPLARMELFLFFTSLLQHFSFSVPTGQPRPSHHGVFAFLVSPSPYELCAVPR
Chain of cytochrome P450 2C9 (P11712 whole entry): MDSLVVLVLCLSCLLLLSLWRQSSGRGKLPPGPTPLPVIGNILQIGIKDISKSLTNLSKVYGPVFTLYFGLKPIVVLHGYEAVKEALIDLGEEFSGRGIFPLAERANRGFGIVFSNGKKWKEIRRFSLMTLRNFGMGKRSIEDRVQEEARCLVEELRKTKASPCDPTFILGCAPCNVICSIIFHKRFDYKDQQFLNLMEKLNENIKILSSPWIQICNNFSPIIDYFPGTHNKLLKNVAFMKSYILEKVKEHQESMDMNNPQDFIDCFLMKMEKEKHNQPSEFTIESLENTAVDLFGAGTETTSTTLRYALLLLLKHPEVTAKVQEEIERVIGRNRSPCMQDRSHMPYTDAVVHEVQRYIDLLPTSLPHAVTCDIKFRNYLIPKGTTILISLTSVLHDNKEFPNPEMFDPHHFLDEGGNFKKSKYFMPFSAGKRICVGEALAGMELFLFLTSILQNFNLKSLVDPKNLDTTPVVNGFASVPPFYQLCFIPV

## O=C(N[C@H]1CCCC[C@@H]1O)[C@H]1CN(Cc2ccc(-n3cccn3)cc2)c2ccccc2O1 [VU0486846, (2R)-N-[(1S,2S)-2-Hydroxycyclohexyl]-4-[(4-pyrazol-1-ylphenyl)-methyl]-2,3-dihydro-1,4-benzoxazine-2-carboxamide]
[1]; M1 PAM EC50, dog M1 line, low expression
  EC50: 0.38 µM
[1]; M1 PAM pEC50, dog M1 line, low expression
  EC50: 0.389 µM
[1]; M1 agonist activity EC50, dog M1 line, compound alone
  EC50: > 10 µM
[1]; read-out: M1 PAM efficacy, % ACh Max
  Emax: 78 ± 1%
[1]; read-out: M1 agonist activity, % ACh Max
  Emax: 18 ± 0.2%
[2]
  fraction unbound at 4 h: 0.016
[3]
  IC50: 5 µM
[4]
  IC50: > 30 µM
[5]
  IC50: 18.8 µM
[6]
  IC50: 29.8 µM
[7]
  Kp at 0.25 h: 0.18
  Kp uu at 0.25 h: 0.05
[8]
  Kp at 0.25 h: 0.67
  Kp uu at 0.25 h: 0.17
[9]; MDCK
  human P-gp substrate: not a human P-gp substrate
[9]; human, MDCK
  Papp: 30 ×10⁻⁶ cm/s
[9]; human, MDCK-MDR1
  efflux ratio: 0.9
[10]; cynomolgus monkey PK study
  Adverse events or cholinergic side effects in PK study: No adverse events or cholinergic side effects
[10]; male, cynomolgus monkey, plasma, 1 mg/kg
  half-life: 4.2 h
[10]; [14]
  Vd: 1 L/kg
  clearance: 18 mL/min/kg
[10]; male, cynomolgus monkey, plasma, po, 3 mg/kg
  bioavailability: 37%
[11]
  inhibition at any target in the panel: ≤ 50%
[12]; 1–10 mg/kg i.p.
  Effect on recognition memory: dose-dependently enhanced recognition memory
[12]; i.p., 30 min pretreatment, memory assessed 24 h later
  minimum effective dose, novel object recognition: 3 mg/kg
[13]
  Conditioned freezing: restored conditioned freezing to vehicle-treated control levels
